# In ChEMBL document CHEMBL1142706, “Synthesis and evaluation of (pyridylmethylene)tetrahydronaphthalenes/-indanes and structurally modified derivatives: potent and selective inhibitors of aldosterone synthase” (J Med Chem, 2005):
# Legend:
# [1] = molecular target: T1, Cytochrome P450 11B2, mitochondrial (Homo sapiens, UniProt P19099); assay: In vitro inhibition of human CYP11B2 expressed in Schizosaccharomyces pombe incubated with 100 nM of substrate deoxy-corticosterone in presence of 500 nM of compound
# T1 sequence (P19099 whole entry): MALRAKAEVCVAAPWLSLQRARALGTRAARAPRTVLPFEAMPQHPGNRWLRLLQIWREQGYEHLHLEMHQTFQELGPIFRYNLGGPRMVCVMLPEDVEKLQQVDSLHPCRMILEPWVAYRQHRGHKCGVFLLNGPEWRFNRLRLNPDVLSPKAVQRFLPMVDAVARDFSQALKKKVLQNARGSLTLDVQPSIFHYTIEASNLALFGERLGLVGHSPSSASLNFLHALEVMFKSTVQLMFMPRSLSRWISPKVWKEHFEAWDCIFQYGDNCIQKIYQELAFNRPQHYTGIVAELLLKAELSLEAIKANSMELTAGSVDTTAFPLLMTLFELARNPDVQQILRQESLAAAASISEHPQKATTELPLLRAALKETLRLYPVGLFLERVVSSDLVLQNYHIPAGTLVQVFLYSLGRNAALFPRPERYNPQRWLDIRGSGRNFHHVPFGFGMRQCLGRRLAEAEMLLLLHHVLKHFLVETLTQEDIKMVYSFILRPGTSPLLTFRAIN
# Aromatase = molecular target: T2, Aromatase (Homo sapiens, UniProt P11511); assay: In vitro inhibitory concentration against human placental CYP19 incubated with 500 nM of substrate androstenedione in presence of the compound
# T2 sequence (P11511 whole entry): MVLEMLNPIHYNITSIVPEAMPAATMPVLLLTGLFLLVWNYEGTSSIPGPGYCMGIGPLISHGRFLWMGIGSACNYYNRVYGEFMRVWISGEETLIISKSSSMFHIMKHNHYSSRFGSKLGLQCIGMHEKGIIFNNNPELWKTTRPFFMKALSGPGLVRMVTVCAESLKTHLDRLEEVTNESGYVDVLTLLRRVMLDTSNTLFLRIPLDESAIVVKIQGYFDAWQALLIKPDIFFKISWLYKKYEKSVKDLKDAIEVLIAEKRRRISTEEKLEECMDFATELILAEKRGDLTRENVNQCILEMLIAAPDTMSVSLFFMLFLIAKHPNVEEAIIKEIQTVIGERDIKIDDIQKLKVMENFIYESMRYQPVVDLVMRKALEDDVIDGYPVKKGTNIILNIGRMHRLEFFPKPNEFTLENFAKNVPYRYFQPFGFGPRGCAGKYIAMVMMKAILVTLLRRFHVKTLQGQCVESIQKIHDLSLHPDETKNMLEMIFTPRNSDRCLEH
# [2] = molecular target: T1, Cytochrome P450 11B2, mitochondrial; assay: In vitro inhibitory concentration against human CYP11B2 expressed in V79MZh hamster fibroblasts incubated with 100 nM of substrate deoxy-corticosterone in presence of the compound
# Procedure, shortened: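 Intact V79 MZh hamster fibroblasts expressing human CYP11B1 or CYP11B2, incubated with [4-14C]-11-deoxycorticosterone (100 nM) and inhibitor at no fewer than three concentrations to give IC50. Stopped with ethyl acetate, shaken, centrifuged (10 000g, 2 min); steroids in organic phase analysed by HPTLC/phosphoimager. Mean of four determinations, standard deviation less than 5%.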
# CYP17 = molecular target: T3, CYP17 (Homo sapiens, UniProt P05093); assay: In vitro inhibition of human CYP17 expressed in Escherichia coli incubated with 2.5 uM of substrate progesterone in presence of 2.5 uM of compound; conditions: probe progesterone
# T3 sequence (P05093 whole entry): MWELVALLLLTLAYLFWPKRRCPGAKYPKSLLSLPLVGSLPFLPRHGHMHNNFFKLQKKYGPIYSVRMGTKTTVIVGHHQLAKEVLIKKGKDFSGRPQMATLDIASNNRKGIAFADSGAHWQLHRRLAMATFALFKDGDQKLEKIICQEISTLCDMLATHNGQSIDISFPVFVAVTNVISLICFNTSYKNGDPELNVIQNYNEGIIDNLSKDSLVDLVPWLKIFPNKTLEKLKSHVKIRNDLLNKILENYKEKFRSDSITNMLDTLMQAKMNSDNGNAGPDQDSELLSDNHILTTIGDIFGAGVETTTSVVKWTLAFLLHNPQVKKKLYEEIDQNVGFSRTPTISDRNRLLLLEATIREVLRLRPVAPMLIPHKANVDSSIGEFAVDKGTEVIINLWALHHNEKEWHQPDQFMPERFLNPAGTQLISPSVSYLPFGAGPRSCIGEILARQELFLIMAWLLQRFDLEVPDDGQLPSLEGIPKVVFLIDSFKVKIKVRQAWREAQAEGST
# Homo sapiens = species on record: Homo sapiens; assay: In vitro IC50 ratio against human CYP11B1 to that of human CYP11B2
# Procedure, shortened: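 IC50 ratio from V79 MZh hamster fibroblasts expressing human CYP11B1 or CYP11B2, each incubated with [4-14C]-11-deoxycorticosterone (100 nM) and inhibitor at no fewer than three concentrations; steroids extracted into ethyl acetate and quantified by HPTLC with phosphoimaging.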
Compound,inhibition at 0.5 µM [1],IC50 (Aromatase),IC50 [2],inhibition at 2.5 µM (CYP17),Selectivity ratio (Homo sapiens)
C(=C1c2ccccc2-c2ccccc21)c1ccncc1,6%,2.74 µM,0.005 µM,–,–
COc1ccc2c(c1)CCC/C2=C/c1cccnc1,–,–,–,17%,0.2
Fc1cccc2c1CC/C2=C/c1cccnc1,40%,0.18 µM,–,53%,–
COc1ccc2c(c1)CCC/C2=C\c1ccncc1,31%,0.8 µM,0.022 µM,–,–
COc1ccc2c(c1)/C(=C\c1ccncc1)CC2,24%,–,0.026 µM,–,–
Fc1ccc2c(c1)CC/C2=C\c1cccnc1,–,–,0.007 µM,17%,44.4
Cc1ccc2c(c1)/C(=C/c1cccnc1)CC2,27%,3.93 µM,–,3%,–
Cc1cccc2c1CC/C2=C\c1cccnc1,–,–,–,40%,7.1
COc1ccc2c(c1)CC/C2=C\c1ccncc1,11%,–,0.059 µM,–,–
COc1ccc2c(c1)CC/C2=C/c1cncs1,17%,4.83 µM,0.005 µM,–,–
CCOc1ccc2c(c1)CC/C2=C/c1cccnc1,–,–,–,6%,10.9
Brc1ccc2c(c1)CC/C2=C/c1cccnc1,–,–,–,24%,1.9
Cc1cccc2c1CC/C2=C/c1cccnc1,12%,12.6 µM,–,16%,–
COc1ccc2c(c1)CC/C2=C\c1cccnc1,–,–,–,36%,42.6
Fc1ccc2c(c1)CC/C2=C/c1cncnc1,14%,0.79 µM,–,–,–
C(=C(c1ccccc1)c1ccccc1)c1cccnc1,5%,3.63 µM,0.009 µM,–,–
Brc1ccc2c(c1)CC/C2=C\c1cccnc1,–,–,–,16%,52.4
N#Cc1ccc(C2CCCc3cncn32)cc1 (stereo not drawn) [FADROZOLE],–,–,–,5%,–
Clc1ccc2c(c1)CC/C2=C/c1ccncc1,37%,1.99 µM,0.301 µM,–,–
C(=C(c1ccccc1)c1ccccc1)c1ccncc1,32%,0.1 µM,0.022 µM,–,–
Fc1ccc2c(c1)CC/C2=C\c1cccc2ncccc12,0%,> 36 µM,0.014 µM,–,–
Fc1cccc2c1CC/C2=C\c1cccnc1,–,–,–,42%,36.9
COc1ccc2c(c1)CC/C2=C/c1ccncc1,13%,–,0.055 µM,–,–
Cc1ccc2c(c1)/C(=C\c1ccncc1)CC2,46%,1.71 µM,0.008 µM,–,–

Compound,inhibition at 0.5 µM [1],IC50 (Aromatase),IC50 [2],inhibition at 2.5 µM (CYP17),Selectivity ratio (Homo sapiens)
Clc1ccc2c(c1)CC/C2=C/c1cccnc1,–,–,–,28%,3.7
Fc1ccc2c(c1)CC/C2=C/c1ccnc2ccccc12,0%,> 36 µM,0.014 µM,–,–
Fc1ccc2c(c1)CC/C2=C/c1cccc2ncccc12,0%,> 36 µM,0.031 µM,–,–
C(=C1/CC(c2ccccc2)c2ccccc21)/c1cccnc1 (stereo not drawn),0%,4.06 µM,0.003 µM,–,–
COc1ccc2c(c1)CCC/C2=C\c1cccnc1,–,–,–,20%,15.8
COc1ccc2c(c1)/C(=C/c1ccncc1)CC2,26%,–,0.003 µM,–,–
CC1C/C(=C\c2cccnc2)c2ccccc21 (stereo not drawn),47%,3.68 µM,–,–,–
COc1cc2c(cc1OC)/C(=C/c1ccncc1)CCC2,29%,0.09 µM,0.011 µM,–,–
COc1ccc2c(c1)CCC/C2=C/c1ccncc1,36%,1.01 µM,0.056 µM,–,–
COc1ccc2c(c1)CC/C2=C/c1cccnc1,–,–,0.026 µM,49%,30.4
C(=C1/CCCc2ccccc21)/c1cccnc1,–,–,0.022 µM,9%,32.5
Clc1ccc2c(c1)CC/C2=C\c1cccnc1,–,–,–,26%,56.6
Fc1ccc2c(c1)CC/C2=C/c1cccnc1,–,–,0.011 µM,16%,11.4
Clc1cccc2c1CC/C2=C\c1cccnc1,–,–,0.009 µM,14%,33.8
COc1cccc2c1/C(=C/c1cccnc1)CC2,–,–,–,5%,35.4
C(=C1\CCCc2ccccc21)/c1cccnc1,–,–,–,24%,10.1
C(=C1c2ccccc2-c2ccccc21)c1cccnc1,0%,4.81 µM,0.006 µM,–,–
Fc1ccc2c(c1)CC/C2=C\c1ccnc2ccccc12,0%,> 36 µM,0.02 µM,–,–
Clc1cccc2c1CC/C2=C/c1cccnc1,–,–,0.031 µM,32%,21.1
Cc1ccc2c(c1)/C(=C/c1ccncc1)CC2,41%,1.28 µM,0.004 µM,–,–
COc1ccc2c(c1)CC/C2=C\c1cncs1,18%,4.33 µM,0.017 µM,–,–
C(=C1/CCc2ccccc21)/c1ccncc1,–,–,0.008 µM,–,–
CCOc1ccc2c(c1)CC/C2=C\c1cccnc1,–,–,–,13%,30
